Source: ChEMBL document CHEMBL4354843, “Structure-Based Design of a Potent and Selective Covalent Inhibitor for SRC Kinase That Targets a P-Loop Cysteine” (J Med Chem, 2020)

Tests used:
[1] = tested on: Tyrosine-protein kinase ABL1 (Homo sapiens), P00519 [T315I]; experiment: Binding affinity to human non-phosphorylated ABL1 T315I mutant (S229 to K512 residues) expressed in mammalian expression system assessed as residual binding level at 1 uM by Kinomescan method relative to control
Method in brief: (§1)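 KinomeScan active site-directed competition binding panel (468 kinases), compound tested at 1 μM. Result expressed as remaining kinase signal versus DMSO control (percent of control).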

[2] = biological target: Aurora kinase B (Homo sapiens) (UniProt Q96GD4); experiment: Binding affinity to wild-type human partial length AURKB (D25 to A303 residues) expressed in mammalian expression system assessed as residual binding level at 1 uM by Kinomescan method relative to control
Method in brief: (§2)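 KinomeScan, an active site-directed competition binding panel of 468 kinases. The test compound was at 1 μM. The readout is remaining kinase binding as a percentage of the DMSO control. Scores above 35% were treated as weak binding and not listed.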

[3] = biological target: Cyclin-dependent kinase 13 (Homo sapiens) (UniProt Q14004); experiment: Binding affinity to wild-type human partial length CDC2L5 (H675 to S1054 residues) expressed in mammalian expression system assessed as residual binding level at 1 uM by Kinomescan method relative to control
[4] = biological target: Cyclin-dependent kinase-like 3 (Homo sapiens) (UniProt Q8IVW4); experiment: Binding affinity to wild-type human partial length CDKL3 (M1 to D327 residues) expressed in bacterial expression system assessed as residual binding level at 1 uM by Kinomescan method relative to control
[5] = biological target: Epithelial discoidin domain-containing receptor 1 (Homo sapiens) (UniProt Q08345); experiment: Binding affinity to wild-type human partial length DDR1 (R565 to V876 residues) expressed in bacterial expression system assessed as residual binding level at 1 uM by Kinomescan method relative to control
Method in brief: (§3)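 Active-site-directed competition binding panel of 468 kinases (KinomeScan), compound at 1 μM. The read-out is kinase remaining bound, given as a percentage of the DMSO control. […]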

[6] = tested on: Epidermal growth factor receptor (Homo sapiens), P00533 [G719C]; experiment: Binding affinity to human partial length EGFR G719C mutant (R669 to V1011 residues) expressed in bacterial expression system assessed as residual binding level at 1 uM by Kinomescan method relative to control; method in brief: as §1
[7] = biological target: Ephrin type-A receptor 8 (Homo sapiens) (UniProt P29322); experiment: Binding affinity to wild-type human partial length EPHA8 (Q608 to C920 residues) expressed in bacterial expression system assessed as residual binding level at 1 uM by Kinomescan method relative to control; method in brief: as §3
[8] = tested on: Receptor-type tyrosine-protein kinase FLT3 (Homo sapiens), P36888 [UNDEFINED MUTATION]; experiment: Binding affinity to human partial length FLT3 ITD mutant expressed in bacterial expression system assessed as residual binding level at 1 uM by Kinomescan method relative to control; method in brief: as §1
[9] = biological target: Tyrosine-protein kinase HCK (Homo sapiens, UniProt P08631); experiment: Binding affinity to wild-type human full length HCK (M22 to P526 residues) expressed in bacterial expression system assessed as residual binding level at 1 uM by Kinomescan method relative to control; method in brief: as §2
[10] = biological target: Homeodomain-interacting protein kinase 4 (Homo sapiens) (UniProt Q8NE63); experiment: Binding affinity to wild-type human partial length HIPK4 (M1 to V384 residues) expressed in bacterial expression system assessed as residual binding level at 1 uM by Kinomescan method relative to control
[11] = biological target: Inhibitor of nuclear factor kappa-B kinase subunit alpha (Homo sapiens) (UniProt O15111); experiment: Binding affinity to wild-type human full length IKK-alpha (M1 to E745 residues) expressed in mammalian expression system assessed as residual binding level at 1 uM by Kinomescan method relative to control
Method in brief: (§4)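 Active-site-directed KinomeScan competition binding panel covering 468 kinases, compound tested at 1 μM. Each readout is the kinase signal remaining with compound, expressed as a percentage of the DMSO control. […]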

[12] = biological target: Inhibitor of nuclear factor kappa-B kinase subunit beta (Homo sapiens) (UniProt O14920); experiment: Binding affinity to wild-type human full length IKK-beta (M1 to S756 residues) expressed in mammalian expression system assessed as residual binding level at 1 uM by Kinomescan method relative to control; method in brief: as §4
[13] = biological target: Mast/stem cell growth factor receptor Kit (Homo sapiens) (UniProt P10721); experiment: Binding affinity to wild-type human partial length autoinhibited KIT (Y545 to D952 residues) expressed in mammalian expression system assessed as residual binding level at 1 uM by Kinomescan method relative to control
[14] = biological target: Serine/threonine-protein kinase Nek4 (Homo sapiens) (UniProt P51957); experiment: Binding affinity to wild-type human full length NEK4 (M1 to F841 residues) expressed in mammalian expression system assessed as residual binding level at 1 uM by Kinomescan method relative to control; method in brief: as §2
[15] = biological target: Serine/threonine-protein kinase PAK 1 (Homo sapiens) (UniProt Q13153); experiment: Binding affinity to wild-type human partial length PAK1 (S149 to H545 residues) expressed in bacterial expression system assessed as residual binding level at 1 uM by Kinomescan method relative to control
[16] = biological target: Phosphorylase b kinase gamma catalytic chain, skeletal muscle/heart isoform (Homo sapiens) (UniProt Q16816); experiment: Binding affinity to wild-type human full length PHKG1 (M1 to Y387 residues) expressed in bacterial expression system assessed as residual binding level at 1 uM by Kinomescan method relative to control
Method in brief: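 Active-site-directed competition binding panel (KinomeScan) covering 468 kinases. Test agent was screened at 1 μM. The read-out is the remaining kinase signal expressed relative to a DMSO control. Scores above 35%, taken as weak binding, were not reported.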

[17] = biological target: Phosphatidylinositol 5-phosphate 4-kinase type-2 gamma (Homo sapiens) (UniProt Q8TBX8); experiment: Binding affinity to wild-type human partial length PIP5K2C (M1 to A421 residues) expressed in mammalian expression system assessed as residual binding level at 1 uM by Kinomescan method relative to control
[18] = biological target: Membrane-associated tyrosine- and threonine-specific cdc2-inhibitory kinase (Homo sapiens) (UniProt Q99640); experiment: Binding affinity to wild-type human partial length PKMYT1 (A88 to G366 residues) expressed in bacterial expression system assessed as residual binding level at 1 uM by Kinomescan method relative to control
[19] = biological target: Serine/threonine-protein kinase D1 (Homo sapiens) (UniProt Q15139); experiment: Binding affinity to wild-type human partial length PRKD1 (G551 to E870 residues) expressed in bacterial expression system assessed as residual binding level at 1 uM by Kinomescan method relative to control
[20] = biological target: Proto-oncogene tyrosine-protein kinase receptor Ret (Homo sapiens) (UniProt P07949); experiment: Binding affinity to wild-type human partial length RET (E713 to D1014 residues) expressed in bacterial expression system assessed as residual binding level at 1 uM by Kinomescan method relative to control
[21] = biological target: Ribosomal protein S6 kinase alpha-3 (Homo sapiens) (UniProt P51812); experiment: Binding affinity to wild-type human partial length N- terminal RSK2 kinase domain 1 (M1 to D394 residues) expressed in mammalian expression system assessed as residual binding level at 1 uM by Kinomescan method relative to control

Epithelial discoidin domain-containing receptor 1 (Homo sapiens), sequence (Q08345 whole entry, the tested form may be a part): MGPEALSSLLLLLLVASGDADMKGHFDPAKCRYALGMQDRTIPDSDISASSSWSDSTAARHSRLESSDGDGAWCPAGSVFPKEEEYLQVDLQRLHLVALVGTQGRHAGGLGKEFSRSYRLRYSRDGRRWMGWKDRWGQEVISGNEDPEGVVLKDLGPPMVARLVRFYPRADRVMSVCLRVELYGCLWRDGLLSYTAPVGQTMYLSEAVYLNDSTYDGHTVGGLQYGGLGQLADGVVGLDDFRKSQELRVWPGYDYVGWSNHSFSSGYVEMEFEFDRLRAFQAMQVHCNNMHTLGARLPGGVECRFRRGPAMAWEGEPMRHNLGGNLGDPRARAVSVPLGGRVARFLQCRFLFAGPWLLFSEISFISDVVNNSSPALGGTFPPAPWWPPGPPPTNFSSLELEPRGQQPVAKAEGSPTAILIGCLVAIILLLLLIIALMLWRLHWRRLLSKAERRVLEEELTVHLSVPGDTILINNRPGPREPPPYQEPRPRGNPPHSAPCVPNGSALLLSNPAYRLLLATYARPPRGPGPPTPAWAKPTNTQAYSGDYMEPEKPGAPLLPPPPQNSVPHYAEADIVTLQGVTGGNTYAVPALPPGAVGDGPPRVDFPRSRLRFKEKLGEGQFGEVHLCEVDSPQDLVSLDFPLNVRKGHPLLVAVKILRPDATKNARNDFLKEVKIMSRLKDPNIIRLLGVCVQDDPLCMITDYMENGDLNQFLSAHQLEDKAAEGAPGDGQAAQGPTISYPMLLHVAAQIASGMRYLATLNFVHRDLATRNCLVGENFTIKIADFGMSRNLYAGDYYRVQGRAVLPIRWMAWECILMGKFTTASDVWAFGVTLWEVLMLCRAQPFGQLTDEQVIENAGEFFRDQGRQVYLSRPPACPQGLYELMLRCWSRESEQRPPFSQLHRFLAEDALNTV
Serine/threonine-protein kinase PAK 1 (Homo sapiens), sequence (Q13153 whole entry, the tested form may be a part, canonical isoform): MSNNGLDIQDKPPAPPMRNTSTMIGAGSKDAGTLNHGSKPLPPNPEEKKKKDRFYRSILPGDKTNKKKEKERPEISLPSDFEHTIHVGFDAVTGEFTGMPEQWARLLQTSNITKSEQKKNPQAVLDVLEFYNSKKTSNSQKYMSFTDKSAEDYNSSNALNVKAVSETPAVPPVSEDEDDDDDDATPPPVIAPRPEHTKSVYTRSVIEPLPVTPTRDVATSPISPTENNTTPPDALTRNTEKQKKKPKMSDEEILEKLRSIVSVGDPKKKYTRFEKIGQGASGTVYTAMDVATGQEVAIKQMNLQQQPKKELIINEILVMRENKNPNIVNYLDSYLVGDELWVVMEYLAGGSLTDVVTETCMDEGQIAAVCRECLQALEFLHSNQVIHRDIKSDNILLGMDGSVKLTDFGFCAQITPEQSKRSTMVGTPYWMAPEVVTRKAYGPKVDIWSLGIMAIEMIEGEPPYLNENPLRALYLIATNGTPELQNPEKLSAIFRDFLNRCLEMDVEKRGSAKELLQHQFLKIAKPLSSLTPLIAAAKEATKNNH
Phosphorylase b kinase gamma catalytic chain, skeletal muscle/heart isoform (Homo sapiens), sequence (Q16816 whole entry, looked up, the tested form may be a part, canonical isoform): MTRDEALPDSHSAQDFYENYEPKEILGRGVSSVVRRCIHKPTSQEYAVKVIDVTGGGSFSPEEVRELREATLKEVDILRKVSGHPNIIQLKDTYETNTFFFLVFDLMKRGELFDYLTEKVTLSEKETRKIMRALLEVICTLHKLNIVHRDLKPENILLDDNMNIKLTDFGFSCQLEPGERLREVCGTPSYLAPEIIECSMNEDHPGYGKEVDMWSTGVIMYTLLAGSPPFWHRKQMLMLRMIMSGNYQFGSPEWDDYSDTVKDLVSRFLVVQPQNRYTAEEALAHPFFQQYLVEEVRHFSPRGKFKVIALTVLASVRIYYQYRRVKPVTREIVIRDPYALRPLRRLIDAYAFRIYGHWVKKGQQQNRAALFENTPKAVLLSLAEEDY
Homeodomain-interacting protein kinase 4 (Homo sapiens), sequence (Q8NE63 whole entry, the tested form may be a part): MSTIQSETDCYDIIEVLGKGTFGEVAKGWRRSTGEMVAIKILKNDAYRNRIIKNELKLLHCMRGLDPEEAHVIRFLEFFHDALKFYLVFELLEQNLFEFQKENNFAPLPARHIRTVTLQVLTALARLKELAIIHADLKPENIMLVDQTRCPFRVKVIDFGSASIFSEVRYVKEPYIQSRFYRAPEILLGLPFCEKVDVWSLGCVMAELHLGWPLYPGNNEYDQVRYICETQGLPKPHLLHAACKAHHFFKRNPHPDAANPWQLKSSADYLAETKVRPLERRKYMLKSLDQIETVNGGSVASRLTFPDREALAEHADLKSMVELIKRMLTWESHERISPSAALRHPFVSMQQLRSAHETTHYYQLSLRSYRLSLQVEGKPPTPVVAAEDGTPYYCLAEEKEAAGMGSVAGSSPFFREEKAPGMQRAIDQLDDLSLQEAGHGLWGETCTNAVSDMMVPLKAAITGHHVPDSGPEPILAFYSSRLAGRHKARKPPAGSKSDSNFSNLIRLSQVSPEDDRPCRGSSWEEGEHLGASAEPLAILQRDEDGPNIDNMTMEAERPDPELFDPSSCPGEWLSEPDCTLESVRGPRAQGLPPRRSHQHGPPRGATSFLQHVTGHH
Phosphatidylinositol 5-phosphate 4-kinase type-2 gamma (Homo sapiens), sequence (Q8TBX8 whole entry, the tested form may be a part): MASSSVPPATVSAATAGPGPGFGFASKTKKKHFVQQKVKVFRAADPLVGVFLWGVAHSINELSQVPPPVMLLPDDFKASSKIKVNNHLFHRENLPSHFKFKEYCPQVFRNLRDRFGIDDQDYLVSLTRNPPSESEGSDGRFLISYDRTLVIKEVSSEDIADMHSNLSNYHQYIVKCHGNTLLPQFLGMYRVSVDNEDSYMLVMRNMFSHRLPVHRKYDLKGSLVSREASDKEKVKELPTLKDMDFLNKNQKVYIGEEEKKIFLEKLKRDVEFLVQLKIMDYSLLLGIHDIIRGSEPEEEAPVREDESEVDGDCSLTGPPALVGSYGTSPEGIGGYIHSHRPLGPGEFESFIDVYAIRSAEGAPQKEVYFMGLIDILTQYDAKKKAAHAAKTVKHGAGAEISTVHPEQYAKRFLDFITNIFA
Cyclin-dependent kinase 13 (Homo sapiens), sequence (Q14004 whole entry, looked up, the tested form may be a part): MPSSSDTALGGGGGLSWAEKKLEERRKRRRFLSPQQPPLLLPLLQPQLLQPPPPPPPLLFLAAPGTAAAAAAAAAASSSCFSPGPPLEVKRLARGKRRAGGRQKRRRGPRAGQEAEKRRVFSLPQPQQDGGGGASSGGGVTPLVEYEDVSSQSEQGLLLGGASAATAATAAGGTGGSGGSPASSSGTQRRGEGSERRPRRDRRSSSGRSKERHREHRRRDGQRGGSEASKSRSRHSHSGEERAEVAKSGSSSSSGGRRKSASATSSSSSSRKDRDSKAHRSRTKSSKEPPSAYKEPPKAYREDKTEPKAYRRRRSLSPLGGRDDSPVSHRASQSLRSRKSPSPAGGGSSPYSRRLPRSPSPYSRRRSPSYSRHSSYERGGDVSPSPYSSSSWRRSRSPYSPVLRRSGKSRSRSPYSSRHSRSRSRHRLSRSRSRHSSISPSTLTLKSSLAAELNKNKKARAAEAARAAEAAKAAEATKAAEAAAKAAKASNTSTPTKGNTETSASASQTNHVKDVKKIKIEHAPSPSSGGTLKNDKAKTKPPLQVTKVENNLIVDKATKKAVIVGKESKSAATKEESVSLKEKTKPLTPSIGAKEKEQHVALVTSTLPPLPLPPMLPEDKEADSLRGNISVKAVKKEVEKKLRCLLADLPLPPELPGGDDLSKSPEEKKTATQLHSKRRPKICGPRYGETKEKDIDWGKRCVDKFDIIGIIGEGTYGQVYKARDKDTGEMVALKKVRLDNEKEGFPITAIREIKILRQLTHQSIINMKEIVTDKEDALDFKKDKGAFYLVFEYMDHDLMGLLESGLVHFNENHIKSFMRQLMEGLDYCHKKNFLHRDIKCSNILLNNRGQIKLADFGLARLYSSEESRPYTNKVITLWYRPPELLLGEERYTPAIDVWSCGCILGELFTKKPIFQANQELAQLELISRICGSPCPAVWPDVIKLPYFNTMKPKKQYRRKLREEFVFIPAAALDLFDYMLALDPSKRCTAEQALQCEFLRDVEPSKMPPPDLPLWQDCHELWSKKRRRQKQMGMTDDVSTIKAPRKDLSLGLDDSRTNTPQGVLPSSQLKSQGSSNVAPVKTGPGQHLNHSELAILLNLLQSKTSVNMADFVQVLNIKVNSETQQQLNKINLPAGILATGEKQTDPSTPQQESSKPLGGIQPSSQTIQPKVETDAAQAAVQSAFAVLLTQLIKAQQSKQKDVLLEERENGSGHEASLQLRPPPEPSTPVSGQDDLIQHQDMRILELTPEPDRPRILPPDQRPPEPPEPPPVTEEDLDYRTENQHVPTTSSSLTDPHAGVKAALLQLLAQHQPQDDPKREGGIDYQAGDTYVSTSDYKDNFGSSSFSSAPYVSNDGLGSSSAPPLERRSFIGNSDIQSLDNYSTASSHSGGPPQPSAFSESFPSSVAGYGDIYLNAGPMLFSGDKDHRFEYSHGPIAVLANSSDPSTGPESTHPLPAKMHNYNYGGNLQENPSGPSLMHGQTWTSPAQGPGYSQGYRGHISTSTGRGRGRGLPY
Aurora kinase B (Homo sapiens), sequence (Q96GD4 whole entry, the tested form may be a part): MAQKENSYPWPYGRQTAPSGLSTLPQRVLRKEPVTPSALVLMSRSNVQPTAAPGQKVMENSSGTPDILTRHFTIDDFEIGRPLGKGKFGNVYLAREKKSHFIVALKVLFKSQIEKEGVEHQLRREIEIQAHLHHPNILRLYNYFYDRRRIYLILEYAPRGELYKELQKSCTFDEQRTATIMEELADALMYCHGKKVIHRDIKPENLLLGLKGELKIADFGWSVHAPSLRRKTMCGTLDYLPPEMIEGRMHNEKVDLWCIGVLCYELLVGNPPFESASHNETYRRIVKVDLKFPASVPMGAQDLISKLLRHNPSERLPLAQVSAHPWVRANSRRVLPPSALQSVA

C=CC(=O)Nc1ccccc1Nc1nc(Nc2ccc(N3CCN(C)CC3)cc2)ncc1C(=O)Nc1c(C)cccc1Cl
Activity [1]: 100%
Activity [2]: 79%
Activity [3]: 92%
Activity [4]: 100%
Activity [5]: 1.1%
Activity [6]: 100%
Activity [7]: 1%
Activity [8]: 100%
Activity [9]: 0.8%
Activity [10]: 100%
Activity [11]: 100%
Activity [12]: 100%
Activity [13]: 92%
Activity [14]: 94%
Activity [15]: 100%
Activity [16]: 100%
Activity [17]: 100%
Activity [18]: 100%
Activity [19]: 100%
Activity [20]: 100%
Activity [21]: 75%
